Measurements published in ChEMBL document CHEMBL2157982, “Synthesis and structure-activity relationships of 8-substituted-2-aryl-5-alkylaminoquinolines: Potent, orally active corticotropin-releasing factor-1 receptor antagonists” (Bioorg Med Chem, 2012).
Values after ≈ are worked out from the molar mass of the structure shown. Active and inactive are the calls of the source. No cut-off for these calls is given here.

What was measured:
[1] = target: T1, Corticotropin-releasing factor receptor 1 (Homo sapiens, UniProt P34998); experiment: Displacement of [125I]-CRF from human CRF1 receptor expressed in HEK293 cells after 2 hrs by scintillation counting; format: cell-based
T1 sequence (P34998 whole entry): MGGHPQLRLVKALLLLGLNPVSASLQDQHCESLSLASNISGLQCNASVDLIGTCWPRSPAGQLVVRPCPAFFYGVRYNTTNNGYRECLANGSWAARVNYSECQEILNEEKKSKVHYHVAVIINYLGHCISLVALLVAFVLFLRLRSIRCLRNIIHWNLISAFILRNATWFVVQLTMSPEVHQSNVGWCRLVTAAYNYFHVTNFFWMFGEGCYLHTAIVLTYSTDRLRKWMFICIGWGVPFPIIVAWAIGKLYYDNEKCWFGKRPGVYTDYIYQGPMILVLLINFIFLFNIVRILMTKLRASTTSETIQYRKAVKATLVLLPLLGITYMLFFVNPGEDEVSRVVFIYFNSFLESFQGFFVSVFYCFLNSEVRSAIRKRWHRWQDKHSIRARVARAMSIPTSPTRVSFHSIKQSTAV
How it was run: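 Scintillation proximity assay using HEK293/human CRF1 membranes (5 µg/well), WGA-coated SPA beads (1 mg/well) and 0.1 nM [125I] human/rat CRF. Buffer: PBS-type salts, 10 mM MgCl2, 2 mM EGTA, 1.5% BSA, protease inhibitors, pH 7.0. Incubated over 2 h at room temperature, then centrifuged and counted. Nonspecific binding defined with 0.4 µM sauvagine. IC50 from concentration-response curve of % total specific binding.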

[2] = Aqueous solubility of the compound in Dulbecco's phosphate-buffered saline at pH 7.4 by high-throughput HPLC method; format: physicochemical
How it was run: (§1)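 A 10 mM DMSO stock of compound was diluted 1:100 into buffer in a filter plate and shaken 15 min at room temperature, then filtered. Filtrate analysed by reverse-phase HPLC-UV against an external DMSO standard. Buffers: pH 1.2 HCl/NaCl; pH 5 and 9 Britton–Robinson (acetate/phosphate/borate with KCl, NaOH-adjusted); pH 7.4 Dulbecco's PBS.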

[3] = target: T1, Corticotropin-releasing factor receptor 1; experiment: Antagonist activity at human CRF1 receptor expressed in HEK293 cells assessed as inhibition of CRF-induced intracellular cAMP production preincubated for 30 mins before CRF addition measured after 30 mins by enzyme immunoassay; format: functional, cell-based
[4] = Solubility of the compound in Britton-Robinson buffer at pH 9 by high-throughput HPLC method; format: physicochemical; how it was run: as §1
[5] = Dissociation constant, pKa of the compound; format: physicochemical
[6] = Solubility of the compound in HCl/NaCl at pH 1.2 by high-throughput HPLC method; format: physicochemical; details: HCl/NaCl solution; how it was run: as §1
[7] = Solubility of the compound in Britton-Robinson buffer at pH 5 by high-throughput HPLC method; format: physicochemical; how it was run: as §1
Mus musculus [8] = experiment: Anxiolytic activity in po dosed BALB/c mouse assessed as increase in number of tunnel crossings at 30 mg/kg, po administered 60 mins before test measured for 5 mins by light-dark test; format: functional, organism-based; parameters: dose 30 mg/kg
How it was run: (§2)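 Male BALB/c mice, n = 10/group, dosed orally 1 h before test. Animals were habituated to 10 lx for at least 2 h (room at 150 lx) and placed in the dark compartment at start. Observed for 5 min, scoring time in the illuminated box and number of tunnel crossings. Mean ± S.E.M., Dunnett test versus vehicle.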

Mus musculus [9] = experiment: Anxiolytic activity in BALB/c mouse assessed as increase in time spent on illuminated box at 30 mg/kg, po administered 60 mins before test measured for 5 mins by light-dark test; format: functional, organism-based; parameters: dose 30 mg/kg; how it was run: as §2
Mus musculus [10] = experiment: Anxiolytic activity in po dosed BALB/c mouse assessed as increase in time spent on illuminated box administered 60 mins before test measured for 5 mins by light-dark test; format: functional, organism-based; how it was run: as §2
Mus musculus [11] = experiment: Anxiolytic activity in po dosed BALB/c mouse assessed as increase in number of tunnel crossings administered 60 mins before test measured for 5 mins by light-dark test; format: functional, organism-based; how it was run: as §2
[12] = Half life in Fischer 344 rat at 3 mg/kg, iv; format: ADME, organism-based; parameters: dose 3 mg/kg, route intravenous; details: in vivo
How it was run: (§3)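 Fasted F344 rats (n = 3 per dose, 189.4–205.9 g) received 3 mg/kg iv in 5% EtOH-0.02 mol/L HCl/5% glucose, or 10 mg/kg po in 5% DMSO/5% Cremophor EL/HCl/water. Blood sampled at 0.083 h (iv only), then 0.25–8 h. Brain taken 1 h after po dosing and homogenized. Samples protein-precipitated with imipramine internal standard and quantified by LC–MS/MS (ESI+). Mean ± SEM.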

Rattus norvegicus [13] = experiment: AUC (infinity) in Fischer 344 rat at 3 mg/kg, iv; format: ADME, organism-based, Plasma; parameters: time infinity, dose 3 mg/kg, route intravenous; details: in vivo
How it was run: (§4)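 Fasted F344 rats (n = 3 per dose, 189.4–205.9 g). iv: 3 mg kg−1 given as 3 mg mL−1 in 5% ethanol-0.02 mol L−1 HCl/5% glucose. p.o.: 10 mg kg−1 given as 2 mg mL−1 in 5% DMSO/5% Cremophor EL/equivalent HCl/H2O. Blood sampled at 0.083 h (iv only), then 0.25, 0.5, 1, 2, 4, 6 and 8 h. Plasma extracted with MeOH/MeCN containing imipramine internal standard and measured by positive-ESI LC–MS/MS. Results given as mean ± SEM.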

[14] = Cmax in Fischer 344 rat at 10 mg/kg, po; format: ADME, organism-based; parameters: dose 10 mg/kg, route oral; details: in vivo; how it was run: as §3
[15] = Oral bioavailability in Fischer 344 rat at 10 mg/kg; format: ADME, organism-based; details: in vivo; how it was run: as §3
[16] = Total blood clearance in Fischer 344 rat at 3 mg/kg, iv; format: ADME, organism-based; parameters: dose 3 mg/kg, route intravenous; details: whole blood; how it was run: as §3
[17] = Tmax in Fischer 344 rat at 10 mg/kg, po; format: ADME, organism-based; parameters: dose 10 mg/kg, route oral; details: in vivo; how it was run: as §3
[18] = Ratio of drug level in brain to plasma in Fischer 344 rat at 10 mg/kg, po after 1 hr; format: ADME, organism-based; parameters: dose 10 mg/kg, route oral; details: brain and plasma, read-out: BPR; how it was run: as §3
Rattus norvegicus [19] = experiment: Inhibition of CRF-induced ACTH release in Fischer 344 rat plasma at 30 mg/kg, po administered 60 mins before CRF challenge by RIA; format: functional, organism-based; parameters: dose 30 mg/kg
How it was run: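 Male Fischer 344 rats (152–177 g) dosed orally 1 h before subcutaneous CRF at 10 µg/kg; controls got vehicle 5% DMSO/5% Cremophor/90% saline. Trunk blood taken 30 min after CRF into EDTA and spun. Plasma ACTH measured in duplicate by immunoradiometric kit against ACTH standard curve. n = 5–6 rats; mean ± S.E.M.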

[20] = Volume of distribution at steady state in Fischer 344 rat at 3 mg/kg, iv; format: ADME, organism-based; parameters: dose 3 mg/kg, route intravenous; details: in vivo, read-out: Vdss; how it was run: as §3
Rattus norvegicus [21] = experiment: AUC (infinity) in Fischer 344 rat at 10 mg/kg, po; format: ADME, organism-based, Plasma; parameters: time infinity, dose 10 mg/kg, route oral; details: in vivo; how it was run: as §4

Compound | IC50 [1] [nM] | solubility [2] [µM] | IC50 [3] [nM] | also measured
CCN(CC)c1ccc(OC)c2nc(-c3c(OC)cc(C)cc3OC)c(C)cc12 | 99 | 17.3 (≈ 6.83 µg/mL) | 43 | –
CCc1cc2c(N(CC)CC)ccc(OC)c2nc1-c1c(OC)cc(COC)cc1OC | 108 | 12.1 (≈ 5.31 µg/mL) | 32 | –
CCN(CC)c1ccc(C)c2nc(-c3c(OC)cc(COC)cc3OC)c(F)cc12 | – | < 0.2 | – | –
CCN(CC)c1ccc(C#N)c2nc(-c3c(OC)cc(COC)cc3OC)c(C)cc12 | 102 | 3.2 (≈ 1.34 µg/mL) | 36 | solubility [4]: 4.2 µM (≈ 1.76 µg/mL); pKa [5]: < 3; solubility [6]: > 100 µM; solubility [7]: 2.1 µM (≈ 0.881 µg/mL)
CCN(CCOC)c1ccc(C)c2nc(-c3c(OC)cc(COC)cc3OC)c(C)cc12 | – | 7.2 (≈ 3.16 µg/mL) | – | –
CCN(CC)c1ccc(C)c2nc(-c3c(OC)cc(COC)cc3OC)c(Cl)cc12 | – | < 0.2 | – | –
CCN(CC)c1ccc(C)c2nc(-c3c(OC)cc(COC)cc3OC)ccc12 | – | < 0.2 | – | –
COCCN(CC(C)C)c1ccc(OC)c2nc(-c3c(OC)cc(COC)cc3OC)c(C)cc12 | 156 | 8.7 (≈ 4.2 µg/mL) | 65 | –
CCN(CC)c1ccc(OC)c2nc(-c3c(OC)cc(COC)cc3OC)ccc12 | 202 | 38.2 (≈ 15.7 µg/mL) | 332 | –
CCN(CC)c1ccc(C(F)(F)F)c2nc(-c3c(OC)cc(COC)cc3OC)c(C)cc12 | 288 | < 0.2 | 259 | –
CCN(CC)c1ccc(OC)c2nc(-c3c(Cl)cc(COC)cc3OC)c(C)cc12 | 67 | 3.7 (≈ 1.59 µg/mL) | 22 | Activity (Mus musculus [8]): Active; Activity (Mus musculus [9]): Active; Activity (Mus musculus [10]): Dose-dependent effect; Activity (Mus musculus [11]): Dose-dependent effect
CCCN(CCC)c1ccc(OC)c2nc(-c3c(OC)cc(COC)cc3OC)c(C)cc12 | 105 | < 0.2 | 99 | –
CCN(CC)c1ccc(F)c2nc(-c3c(OC)cc(COC)cc3OC)c(C)cc12 | 226 | 10.5 (≈ 4.33 µg/mL) | 67 | –
CCN(CC)c1ccc(OC)c2nc(-c3c(OC)cc(COC)cc3OC)c(F)cc12 | 118 | 4.6 (≈ 1.97 µg/mL) | 75 | –
CCN(CC)c1ccc(C)c2nc(-c3c(OC)cc(COC)cc3OC)c(C)cc12 | – | 1.7 (≈ 0.695 µg/mL) | – | solubility [4]: 2 µM (≈ 0.817 µg/mL); pKa [5]: 5.86; solubility [6]: > 100 µM; solubility [7]: 22 µM (≈ 8.99 µg/mL)
CCN(CCOC)c1ccc(OC)c2nc(-c3c(OC)cc(COC)cc3OC)c(C)cc12 | 392 | 89.4 (≈ 40.6 µg/mL) | – | –
CCN(CC)c1ccc(C(F)F)c2nc(-c3c(OC)cc(COC)cc3OC)c(C)cc12 | 414 | < 0.2 | – | –
CCN(CC)c1ccc(Cl)c2nc(-c3c(OC)cc(COC)cc3OC)c(C)cc12 | 62 | < 0.2 | 28 | –
CCN(CC)c1ccc(OC)c2nc(-c3c(OC)cc(COC)cc3OC)c(Cl)cc12 | 144 | 1.9 (≈ 0.845 µg/mL) | 57 | –
CCN(CC)c1ccc(COC)c2nc(-c3c(OC)cc(COC)cc3OC)c(C)cc12 | > 1000 | 2.9 (≈ 1.27 µg/mL) | – | –
CCCN(CCC)c1ccc(C)c2nc(-c3c(OC)cc(COC)cc3OC)c(C)cc12 | – | 2 (≈ 0.873 µg/mL) | – | –
CCN(CC)c1ccc(OC)c2nc(-c3c(OC)cc(COC)cc3OC)c(C)cc12 | 110 | 74 (≈ 31.4 µg/mL) | 91 | solubility [4]: 71 µM (≈ 30.1 µg/mL); half-life [12]: 1.73 h; pKa [5]: 6.01; AUC (Rattus norvegicus [13]): 1.542 µg/mL/h; solubility [6]: > 100 µM; Cmax [14]: 305 ng/mL; bioavailability [15]: 16.4%; Activity (Mus musculus [10]): Dose-dependent effect; clearance [16]: 44 mL/min/kg; Tmax [17]: 0.5 h; solubility [7]: 98.2 µM (≈ 41.7 µg/mL); Activity (Mus musculus [11]): Dose-dependent effect; Kp at 1 h [18]: 0.61; Activity (Rattus norvegicus [19]): Active; Vd [20]: 2.15 L/kg; AUC (Rattus norvegicus [21]): 0.845 µg/mL/h
CCN(CC)c1ccc(OC)c2nc(-c3c(OC)cc(C#N)cc3OC)c(C)cc12 | 132 | 11 (≈ 4.46 µg/mL) | 63 | –
